pIC50: −log10 of the molar value. In brackets after ≈: the same amount, converted by molar mass.
Assays:
[1] = system: SF-268; assay: Cytotoxicity against human SF268 cells at 0.01 ug/ml relative to control; format: functional
[2] = system: T-24; assay: Cytotoxicity against human T24 cells; format: functional, cell-based
How it was run: (§1)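 Monolayer cell survival and proliferation assay run across a panel of 36 human tumor cell lines, with IC50 determined from the resulting growth data.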

[3] = Cytotoxicity against human CNXF 498NL cells; format: functional, cell-based
How it was run: (§2)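 Monolayer cell survival and proliferation assay, run within a panel of 36 human tumor cell lines; IC50 determined per cell line.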

[4] = system: HCT-116; assay: Cytotoxicity against human HCT116 cells; format: functional, cell-based; how it was run: as §2
[5] = Cytotoxicity against human LXFL 1121L cells; format: functional, cell-based
How it was run: (§3)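 Monolayer cell survival and proliferation assay run across a panel of 36 human tumour cell lines; IC50 values determined.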

[6] = Cytotoxicity against human LXFA 526L cells; format: functional, cell-based; how it was run: as §3
[7] = system: NCI-H460; assay: Cytotoxicity against human H460 cells; format: functional, cell-based; how it was run: as §2
[8] = system: MCF7; assay: Cytotoxicity against human MCF7 cells; format: functional, cell-based; how it was run: as §3
[9] = Cytotoxicity against human MEXF 514L cells; format: functional, cell-based; how it was run: as §1
[10] = Cytotoxicity against human MEXF 520L cells; format: functional, cell-based; how it was run: as §1
[11] = Cytotoxicity against human OVXF 1619L cells; format: functional, cell-based; how it was run: as §1
[12] = Cytotoxicity against human PXF 1752L cells; format: functional, cell-based; how it was run: as §1
[13] = Cytotoxicity against human RXF 1781L cells; format: functional, cell-based; how it was run: as §1
[14] = system: SF-268; assay: Cytotoxicity against human SF268 cells at 0.001 ug/ml relative to control; format: functional
[15] = system: HT-29; assay: Cytotoxicity against human HT-29 cells at 0.001 ug/ml relative to control; format: functional
[16] = Cytotoxicity against human LXFA 289L cells at 0.001 ug/ml relative to control; format: functional
[17] = Cytotoxicity against human MAXF 401NL cells at 0.001 ug/ml relative to control; format: functional
[18] = Cytotoxicity against human MEXF 520L cells at 0.001 ug/ml relative to control; format: functional
[19] = Cytotoxicity against human OVXF 899L cells at 0.001 ug/ml relative to control; format: functional
[20] = system: OVCAR-3; assay: Cytotoxicity against human OVCAR3 cells at 0.001 ug/ml relative to control; format: functional
[21] = system: LNCaP; assay: Cytotoxicity against human LNCAP cells at 0.001 ug/ml relative to control; format: functional
[22] = Cytotoxicity against human PXF 1752L cells at 0.001 ug/ml relative to control; format: functional
[23] = Cytotoxicity against human RXF 486L cells at 0.001 ug/ml relative to control; format: functional
[24] = system: HT-29; assay: Cytotoxicity against human HT-29 cells at 0.01 ug/ml relative to control; format: functional
[25] = Cytotoxicity against human MEXF 276L cells at 0.01 ug/ml relative to control; format: functional, MEXF276L
[26] = Cytotoxicity against human MEXF 520L cells at 0.01 ug/ml relative to control; format: functional
[27] = Cytotoxicity against human OVXF 1619L cells at 0.01 ug/ml relative to control; format: functional
[28] = system: OVCAR-3; assay: Cytotoxicity against human OVCAR3 cells at 0.01 ug/ml relative to control; format: functional
[29] = system: DU-145; assay: Cytotoxicity against human DU145 cells at 0.01 ug/ml relative to control; format: functional
[30] = system: LNCaP; assay: Cytotoxicity against human LNCAP cells at 0.01 ug/ml relative to control; format: functional
[31] = Cytotoxicity against human PXF 1752L cells at 0.01 ug/ml relative to control; format: functional
[32] = Cytotoxicity against human RXF 1781L cells at 0.01 ug/ml relative to control; format: functional
[33] = Cytotoxicity against human RXF 486L cells at 0.01 ug/ml relative to control; format: functional
[34] = Cytotoxicity against human BXF 1218L cells at 0.1 ug/ml relative to control; format: functional
[35] = Cytotoxicity against human CNXF 498NL cells at 0.1 ug/ml relative to control; format: functional
[36] = system: HCT-116; assay: Cytotoxicity against human HCT116 cells at 0.1 ug/ml relative to control; format: functional
[37] = Cytotoxicity against human MAXF 401NL cells at 0.1 ug/ml relative to control; format: functional
[38] = Cytotoxicity against human OVXF 1619L cells at 0.1 ug/ml relative to control; format: functional
[39] = system: PANC-1; assay: Cytotoxicity against human PANC1 cells at 0.1 ug/ml relative to control; format: functional
[40] = Cytotoxicity against human PC3M cells at 0.1 ug/ml relative to control; format: functional, PC-3M
[41] = Cytotoxicity against human RXF 486L cells at 0.1 ug/ml relative to control; format: functional
[42] = Cytotoxicity against human RXF 944L cells at 0.1 ug/ml relative to control; format: functional
[43] = Cytotoxicity against human UXF 1138L cells at 0.1 ug/ml relative to control; format: functional
[44] = system: SF-268; assay: Cytotoxicity against human SF268 cells at 1 ug/ml relative to control; format: functional
[45] = Cytotoxicity against human GXF251L cells at 1 ug/ml relative to control; format: functional
[46] = Cytotoxicity against human MEXF 514L cells at 1 ug/ml relative to control; format: functional
[47] = Cytotoxicity against human MEXF 520L cells at 1 ug/ml relative to control; format: functional
[48] = Cytotoxicity against human OVXF 1619L cells at 1 ug/ml relative to control; format: functional
[49] = Cytotoxicity against human RXF 393NL cells at 1 ug/ml relative to control; format: functional
[50] = Cytotoxicity against human LXFA 289L cells at 10 ug/ml relative to control; format: functional
[51] = Cytotoxicity against human OVXF 899L cells at 10 ug/ml relative to control; format: functional
[52] = system: PANC-1; assay: Cytotoxicity against human PANC1 cells at 10 ug/ml relative to control; format: functional
[53] = Cytotoxicity against human PXF 1752L cells at 10 ug/ml relative to control; format: functional
[54] = Cytotoxicity against human RXF 1781L cells at 10 ug/ml relative to control; format: functional

Q: With `C=C1[C@@H](O)[C@H]2O[C@@]2(C[C@H]2C(C)=CC[C@H]3C(C)(C)CCC[C@]23C)[C@@H](O)[C@H]1O` [EPOXYPHOLAMIN D] as the compound, how does the Activity [1] read?
A: 97%

Q: And the pIC50 [2]?
A: 4.92

Q: And the IC70 [2]?
A: 6.41 µg/mL (≈ 17.7 µM)

Q: And the IC90 [2]?
A: 9.44 µg/mL (≈ 26 µM)

Q: And the pIC50 [3]?
A: 5.46

Q: And the IC70 [3]?
A: 3.09 µg/mL (≈ 8.53 µM)

Q: And the IC90 [3]?
A: 7.63 µg/mL (≈ 21 µM)

Q: What about the pIC50 [4] of the same compound?
A: 5.11

Q: And the IC70 [4]?
A: 4.86 µg/mL (≈ 13.4 µM)

Q: What about the IC90 [4] of the same compound?
A: 8.47 µg/mL (≈ 23.4 µM)

Q: What about the pIC50 [5] of the same compound?
A: 5.05

Q: What about the IC70 [5] of the same compound?
A: 5.35 µg/mL (≈ 14.8 µM)

Q: What about the IC90 [5] of the same compound?
A: 8.82 µg/mL (≈ 24.3 µM)

Q: And the pIC50 [6]?
A: 4.87

Q: What about the IC70 [6] of the same compound?
A: 7.76 µg/mL (≈ 21.4 µM)

Q: And the IC90 [6]?
A: 12.3 µg/mL (≈ 33.9 µM)

Q: And the pIC50 [7]?
A: 5.13

Q: And the IC70 [7]?
A: 4.73 µg/mL (≈ 13 µM)

Q: And the IC90 [7]?
A: 8.23 µg/mL (≈ 22.7 µM)

Q: What about the pIC50 [8] of the same compound?
A: 5.27

Q: And the IC70 [8]?
A: 4.01 µg/mL (≈ 11.1 µM)

Q: What about the IC90 [8] of the same compound?
A: 8.33 µg/mL (≈ 23 µM)

Q: What about the pIC50 [9] of the same compound?
A: 4.93

Q: What about the IC70 [9] of the same compound?
A: 6.57 µg/mL (≈ 18.1 µM)

Q: What about the IC90 [9] of the same compound?
A: 10.2 µg/mL (≈ 28.2 µM)

Q: And the pIC50 [10]?
A: 5.12

Q: And the IC70 [10]?
A: 4.91 µg/mL (≈ 13.6 µM)

Q: What about the IC90 [10] of the same compound?
A: 8.68 µg/mL (≈ 23.9 µM)

Q: What about the pIC50 [11] of the same compound?
A: 4.99

Q: What about the IC70 [11] of the same compound?
A: 6.09 µg/mL (≈ 16.8 µM)

Q: What about the IC90 [11] of the same compound?
A: 10 µg/mL (≈ 27.6 µM)

Q: And the pIC50 [12]?
A: 5.64

Q: What about the IC70 [12] of the same compound?
A: 3.05 µg/mL (≈ 8.42 µM)

Q: And the IC90 [12]?
A: 12.3 µg/mL (≈ 34 µM)

Q: What about the pIC50 [13] of the same compound?
A: 4.93

Q: And the IC70 [13]?
A: 7.69 µg/mL (≈ 21.2 µM)

Q: And the IC90 [13]?
A: 13.8 µg/mL (≈ 38 µM)

Q: What about the Activity [14] of the same compound?
A: 106%

Q: What about the Activity [15] of the same compound?
A: 97%

Q: What about the Activity [16] of the same compound?
A: 98%

Q: And the Activity [17]?
A: 106%

Q: And the Activity [18]?
A: 97%

Q: What about the Activity [19] of the same compound?
A: 103%

Q: What about the Activity [20] of the same compound?
A: 100%

Q: And the Activity [21]?
A: 82%

Q: And the Activity [22]?
A: 95%

Q: What about the Activity [23] of the same compound?
A: 95%

Q: And the Activity [24]?
A: 113%

Q: What about the Activity [25] of the same compound?
A: 98%

Q: What about the Activity [26] of the same compound?
A: 96%

Q: And the Activity [27]?
A: 106%

Q: And the Activity [28]?
A: 98%

Q: What about the Activity [29] of the same compound?
A: 76%

Q: What about the Activity [30] of the same compound?
A: 111%

Q: What about the Activity [31] of the same compound?
A: 101%

Q: What about the Activity [32] of the same compound?
A: 95%

Q: What about the Activity [33] of the same compound?
A: 99%

Q: What about the Activity [34] of the same compound?
A: 104%

Q: And the Activity [35]?
A: 71%

Q: And the Activity [36]?
A: 108%

Q: And the Activity [37]?
A: 110%

Q: And the Activity [38]?
A: 81%

Q: And the Activity [39]?
A: 97%

Q: And the Activity [40]?
A: 73%

Q: And the Activity [41]?
A: 97%

Q: And the Activity [42]?
A: 95%

Q: What about the Activity [43] of the same compound?
A: 99%

Q: What about the Activity [44] of the same compound?
A: 117%

Q: What about the Activity [45] of the same compound?
A: 41%

Q: What about the Activity [46] of the same compound?
A: 115%

Q: What about the Activity [47] of the same compound?
A: 86%

Q: What about the Activity [48] of the same compound?
A: 103%

Q: What about the Activity [49] of the same compound?
A: 118%

Q: What about the Activity [50] of the same compound?
A: 39%

Q: And the Activity [51]?
A: 12%

Q: What about the Activity [52] of the same compound?
A: 7%

Q: What about the Activity [53] of the same compound?
A: 13%

Q: And the Activity [54]?
A: 21%

Source: ChEMBL document CHEMBL1649383, “Mode of action of epoxyphomalins A and B and characterization of related metabolites from the marine-derived fungus Paraconiothyrium sp” (J Nat Prod, 2010)
